# Test results reported in ChEMBL document CHEMBL4229408 (Bioorg Med Chem, 2018).
# pIC50: −log10 of the molar value.
# What was measured:
# [1] = Antiproliferative activity against human CAR cells after 72 hrs by MTT assay; assay type: functional, cell-based
# Outline: (§1)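 CAR cells (CAL27 made cisplatin-resistant by 10 cycles of 10–80 μM cisplatin) kept in DMEM/10% FBS with 80 μM cisplatin. Seeded 2×10^4 cells/well and exposed to 0, 25, 50, 75 and 100 μM for 48 or 72 h, with 0.5% DMSO as vehicle. MTT (500 μg/ml) added for 4 h at 37 °C, formazan dissolved in DMSO, A570 read as % of control, IC50 derived.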
# [2] = Antiproliferative activity against human CAR cells after 48 hrs by MTT assay; assay type: functional, cell-based; outline: as §1
# Mus musculus [3] = assay: Toxicity in BALB/c nude mouse xenografted with human CAR cells assessed as albumin levels in blood at 50 mg/kg, po qd administered for 30 days measured on day 31 (reference value: 3.45 +/- 0.138 g/dL); assay type: organism-based; conditions: in vivo, 720 h
# Mus musculus [4] = assay: Toxicity in BALB/c nude mouse xenografted with human CAR cells assessed as change in behavior at 25 to 100 mg/kg, po qd administered for 30 days measured during compound dosing; assay type: organism-based; conditions: in vivo, 720 h
# Outline: (§2)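 During the 30-day once-daily oral dosing (25–100 mg/kg) of CAR-xenografted nude mice, body weight, food intake and behaviour were tracked and compared with vehicle-treated controls.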
# Mus musculus [5] = assay: Toxicity in BALB/c nude mouse xenografted with human CAR cells assessed as albumin levels in blood at 100 mg/kg, po qd administered for 30 days measured on day 31 (reference value: 3.45 +/- 0.138 g/dL); assay type: organism-based; conditions: in vivo, 720 h
# Mus musculus [6] = assay: Toxicity in BALB/c nude mouse xenografted with human CAR cells assessed as blood urea nitrogen levels in blood at 25 mg/kg, po qd administered for 30 days measured on day 31 (reference value: 27.7 +/- 4.116 mg/dL); assay type: organism-based; conditions: in vivo, 720 h
# [7] = Antitumor activity against human CAR cells xenografted in BALB/c nude mouse assessed as tumor weight at 25 mg/kg, po qd administered for 30 days measured on day 31 relative to control; assay type: functional
# Outline: (§3)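 Male BALB/c nude mice, four weeks old, implanted subcutaneously in the flank with CAR cells (cisplatin-resistant CAL27 kept in 80 μM cisplatin), 1×10^7 cells/mouse in 0.2 mL medium:Matrigel 1:1. Dosing began at ~50 mm3 tumors (day 22), eight mice/group, oral once daily for 30 days; vehicle 1,2-propanediol. Sacrificed day 31; excised tumors weighed, compared to vehicle controls.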
# Mus musculus [8] = assay: Toxicity in BALB/c nude mouse xenografted with human CAR cells assessed as creatinine levels in blood at 50 mg/kg, po qd administered for 30 days measured on day 31 (reference value: 1 +/- 0.18 mg/dL); assay type: organism-based; conditions: in vivo, 720 h
# Mus musculus [9] = assay: Toxicity in BALB/c nude mouse xenografted with human CAR cells assessed as creatinine levels in blood at 100 mg/kg, po qd administered for 30 days measured on day 31 (reference value: 1 +/- 0.18 mg/dL); assay type: organism-based; conditions: in vivo, 720 h
# Mus musculus [10] = assay: Toxicity in BALB/c nude mouse xenografted with human CAR cells assessed as albumin levels in blood at 25 mg/kg, po qd administered for 30 days measured on day 31 (reference value: 3.45 +/- 0.138 g/dL); assay type: organism-based; conditions: in vivo, 720 h
# Mus musculus [11] = assay: Toxicity in BALB/c nude mouse xenografted with human CAR cells assessed as total protein levels in blood at 25 mg/kg, po qd administered for 30 days measured on day 31 (reference value: 5.6 +/- 0.283 g/dL); assay type: organism-based; conditions: in vivo, 720 h
# Mus musculus [12] = assay: Toxicity in BALB/c nude mouse xenografted with human CAR cells assessed as blood urea nitrogen levels in blood at 100 mg/kg, po qd administered for 30 days measured on day 31 (reference value: 27.7 +/- 4.116 mg/dL); assay type: organism-based; conditions: in vivo, 720 h
# Mus musculus [13] = assay: Toxicity in BALB/c nude mouse xenografted with human CAR cells assessed as blood urea nitrogen levels in blood at 50 mg/kg, po qd administered for 30 days measured on day 31 (reference value: 27.7 +/- 4.116 mg/dL); assay type: organism-based; conditions: in vivo, 720 h
# Mus musculus [14] = assay: Toxicity in BALB/c nude mouse xenografted with human CAR cells assessed as creatinine levels in blood at 25 mg/kg, po qd administered for 30 days measured on day 31 (reference value: 1 +/- 0.18 mg/dL); assay type: organism-based; conditions: in vivo, 720 h
# Mus musculus [15] = assay: Toxicity in BALB/c nude mouse xenografted with human CAR cells assessed as uric acid levels in blood at 50 mg/kg, po qd administered for 30 days measured on day 31 (reference value: 4.65 +/- 0.864 mg/dL); assay type: organism-based; conditions: in vivo, 720 h
# Mus musculus [16] = assay: Toxicity in BALB/c nude mouse xenografted with human CAR cells assessed as uric acid levels in blood at 25 mg/kg, po qd administered for 30 days measured on day 31 (reference value: 4.65 +/- 0.864 mg/dL); assay type: organism-based; conditions: in vivo, 720 h
# Mus musculus [17] = assay: Toxicity in BALB/c nude mouse xenografted with human CAR cells assessed as glucose levels in blood at 25 mg/kg, po qd administered for 30 days measured on day 31 (reference value: 180 +/- 10.392 mg/dL); assay type: organism-based; conditions: in vivo, 720 h
# Mus musculus [18] = assay: Toxicity in BALB/c nude mouse xenografted with human CAR cells assessed as total protein levels in blood at 100 mg/kg, po qd administered for 30 days measured on day 31 (reference value: 5.6 +/- 0.283 g/dL); assay type: organism-based; conditions: in vivo, 720 h
# Mus musculus [19] = assay: Toxicity in BALB/c nude mouse xenografted with human CAR cells assessed as glucose levels in blood at 50 mg/kg, po qd administered for 30 days measured on day 31 (reference value: 180 +/- 10.392 mg/dL); assay type: organism-based; conditions: in vivo, 720 h
# Mus musculus [20] = assay: Toxicity in BALB/c nude mouse xenografted with human CAR cells assessed as glucose levels in blood at 100 mg/kg, po qd administered for 30 days measured on day 31 (reference value: 180 +/- 10.392 mg/dL); assay type: organism-based; conditions: in vivo, 720 h
# Mus musculus [21] = assay: Toxicity in BALB/c nude mouse xenografted with human CAR cells assessed as change in body weight at 25 to 100 mg/kg, po qd administered for 30 days measured during compound dosing; assay type: organism-based; conditions: in vivo, 720 h; outline: as §2
# Mus musculus [22] = assay: Toxicity in BALB/c nude mouse xenografted with human CAR cells assessed as uric acid levels in blood at 100 mg/kg, po qd administered for 30 days measured on day 31 (reference value: 4.65 +/- 0.864 mg/dL); assay type: organism-based; conditions: in vivo, 720 h
# [23] = Antitumor activity against human CAR cells xenografted in BALB/c nude mouse assessed as inhibition of tumor weight at 50 mg/kg, po qd administered for 30 days measured on day 31 relative to control; assay type: functional; parameters: scale not given: the % may be the effect or the level left; outline: as §3
# [24] = Antitumor activity against human CAR cells xenografted in BALB/c nude mouse assessed as inhibition of tumor weight at 100 mg/kg, po qd administered for 30 days measured on day 31 relative to control; assay type: functional; parameters: scale not given: the % may be the effect or the level left; outline: as §3
# Mus musculus [25] = assay: Toxicity in BALB/c nude mouse xenografted with human CAR cells assessed as change in food consumption at 25 to 100 mg/kg, po qd administered for 30 days measured during compound dosing; assay type: organism-based; conditions: in vivo, 720 h; outline: as §2
# Mus musculus [26] = assay: Toxicity in BALB/c nude mouse xenografted with human CAR cells assessed as total protein levels in blood at 50 mg/kg, po qd administered for 30 days measured on day 31 (reference value: 5.6 +/- 0.283 g/dL); assay type: organism-based; conditions: in vivo, 720 h
# [27] = Prodrug conversion in Sprague-Dawley rat whole blood assessed as formation of pterostilbene-4'-O-sulfate by measuring Tmax of metabolite at 100 mg/kg, po using HPbetaCD, PEG300, H2O formulation at 20:10:70 by LC-MS method; assay type: ADME, organism-based; conditions: in vivo
# Outline: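 Male Sprague-Dawley rats (200–220 g), n = 3, given a single oral 100 mg/kg dose in HPβCD:PEG300:H2O 20:10:70 (10 mg/mL). Tail-vein blood collected into heparin at 0.5–24 h (0.5, 1, 1.5, 2, 3, 4, 5, 6, 8, 24 h).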
smiles,measurement,setting,value
COc1ccc(/C=C/c2cc(OC(=O)C(C)(CO)CO)cc(OC(=O)C(C)(CO)CO)c2)cc1,pIC50,[1],4.15
same,pIC50,[2],4.13
COc1cc(O)cc(/C=C/c2ccc(OC(=O)C(C)(CO)CO)cc2)c1,pIC50,[1],4.19
CC(CO)(CO)C(=O)Oc1ccc(/C=C/c2cc(OC(=O)C(C)(CO)CO)cc(OC(=O)C(C)(CO)CO)c2)cc1,pIC50,[1],3.91
CC(CO)(CO)C(=O)Oc1cc(O)cc(/C=C/c2ccc(O)cc2)c1,pIC50,[2],4.26
COc1cc(/C=C/c2ccc(OC(=O)C(C)(CO)CO)cc2)cc(OC(C)=O)c1,pIC50,[1],4.30
same,pIC50,[2],4.28
COc1cc(/C=C/c2ccc(OC(=O)C(C)(CO)CO)cc2)cc(OC)c1,Activity,Mus musculus [3],3.417 g/dL
same,Activity,Mus musculus [4],Non-Toxic
same,pIC50,[1],4.49
same,Activity,Mus musculus [5],3.4 g/dL
same,Activity,Mus musculus [6],28.2 mg/dL
same,Activity,[7],60%
same,Activity,Mus musculus [8],0.91 mg/dL
same,Activity,Mus musculus [9],0.83 mg/dL
same,Activity,Mus musculus [10],3.666 g/dL
same,pIC50,[2],4.14
same,Activity,Mus musculus [11],5.383 g/dL
same,Activity,Mus musculus [12],29.25 mg/dL
same,Activity,Mus musculus [13],30.95 mg/dL
same,Activity,Mus musculus [14],1.133 mg/dL
same,Activity,Mus musculus [15],5.45 mg/dL
same,Activity,Mus musculus [16],4.567 mg/dL
same,Activity,Mus musculus [17],181.333 mg/dL
same,Activity,Mus musculus [18],5.283 g/dL
same,Activity,Mus musculus [19],172.5 mg/dL
same,Activity,Mus musculus [20],196.5 mg/dL
same,Activity,Mus musculus [21],Non-Toxic
same,Activity,Mus musculus [22],5.05 mg/dL
same,Activity,[23],47%
same,Activity,[24],22%
same,Activity,Mus musculus [25],Non-Toxic
same,Activity,Mus musculus [26],5.583 g/dL
same,Tmax,[27],2 h
CC(=O)Oc1cc(/C=C/c2ccc(OC(=O)C(C)(CO)CO)cc2)cc(OC(C)=O)c1,pIC50,[1],3.94
same,pIC50,[2],3.99
CC(=O)Oc1cc(/C=C/c2ccc(OC(=O)C(C)(CO)CO)cc2)cc(OC(=O)C(C)(CO)CO)c1,pIC50,[1],3.92
same,pIC50,[2],3.91
COc1cc(/C=C/c2ccc(OC(=O)C(C)(CO)CO)cc2)cc(OC(=O)C(C)(CO)CO)c1,pIC50,[1],4.22
same,pIC50,[2],4.25
COc1ccc(/C=C/c2cc(OC)cc(OC(=O)C(C)(CO)CO)c2)cc1,pIC50,[1],4.17
same,pIC50,[2],4.19
COc1ccc(/C=C/c2cc(O)cc(OC)c2)cc1,pIC50,[1],4.01
same,pIC50,[2],4.00
Oc1ccc(/C=C/c2cc(O)cc(O)c2)cc1 [RESVERATROL],pIC50,[1],4.05
